Measurements reported in ChEMBL document CHEMBL1821569, “Synthesis of novel 1,2,5-trisubstituted benzimidazoles as potential antitumor agents” (2011).

What was measured:
Assay type in all cases: functional
[1] = test system: CAKI-1; assay: Antitumor activity against human Caki1 cells after 48 hrs by SRB assay; settings: CAKI-1, 48 h
How it was run: (§1)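 NCI 60-cell-line secondary screen. Cells were exposed continuously to drug for 48 h at five concentration levels (100, 10, 1.0, 0.1 and 0.01). Growth was estimated by sulforhodamine B protein staining. GI50 is the concentration giving a 50% reduction in net protein increase versus untreated control cells over the incubation. TGI (total growth inhibition) and LC50 (50% cell kill) were also derived.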

[2] = test system: HT-29; assay: Antitumor activity against human HT-29 cells after 48 hrs by SRB assay; settings: HT-29, 48 h; how it was run: as §1
[3] = test system: MOLT-4; assay: Antitumor activity against human MOLT4 cells after 48 hrs by SRB assay; settings: MOLT-4, 48 h; how it was run: as §1
[4] = test system: MDA-MB-231; assay: Antitumor activity against human MDA-MB-231 cells after 48 hrs by SRB assay; settings: MDA-MB-231, 48 h; how it was run: as §1
[5] = test system: HCT-116; assay: Antitumor activity against human HCT116 cells after 48 hrs by SRB assay; settings: HCT-116, 48 h; how it was run: as §1
[6] = test system: A498; assay: Antitumor activity against human A498 cells after 48 hrs by SRB assay; settings: A498, 48 h; how it was run: as §1
[7] = test system: ACHN; assay: Antitumor activity against human ACHN cells after 48 hrs by SRB assay; how it was run: as §1
[8] = test system: HOP-92; assay: Antitumor activity against human HOP92 cells after 48 hrs by SRB assay; settings: HOP-92, 48 h; how it was run: as §1
[9] = test system: OVCAR-4; assay: Antitumor activity against human OVCAR4 cells after 48 hrs by SRB assay; settings: OVCAR-4, 48 h; how it was run: as §1
[10] = test system: SF-539; assay: Antitumor activity against human SF539 cells after 48 hrs by SRB assay; settings: SF-539, 48 h; how it was run: as §1
[11] = test system: HL-60(TB); assay: Antitumor activity against human HL-60(TB) cells after 48 hrs by SRB assay; settings: HL-60, 48 h
How it was run: (§2)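 NCI 60-cell-line secondary screen: continuous drug exposure for 48 h at five concentration levels (100, 10, 1.0, 0.1 and 0.01). Cell growth was estimated by sulforhodamine B (SRB) protein staining. GI50 is the concentration giving a 50% reduction in net protein increase relative to untreated control cells during the incubation. TGI and LC50 were derived from the same data.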

[12] = test system: DU-145; assay: Antitumor activity against human DU145 cells after 48 hrs by SRB assay; settings: DU-145, 48 h; how it was run: as §1
[13] = test system: UACC-257; assay: Antitumor activity against human UACC257 cells after 48 hrs by SRB assay; settings: UACC-257, 48 h
How it was run: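 NCI 60-cell-line secondary screen. Continuous 48 h exposure at five concentration levels. Cell growth estimated by sulforhodamine B protein staining. GI50 taken as the concentration giving 50% reduction in net protein increase relative to untreated control cells over the incubation. TGI (total growth inhibition) and LC50 (50% cell kill) were also derived.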

[14] = test system: EKVX; assay: Antitumor activity against human EKVX cells after 48 hrs by SRB assay; how it was run: as §1
[15] = test system: HCC 2998; assay: Antitumor activity against human HCC2998 cells after 48 hrs by SRB assay; settings: HCC 2998, 48 h; how it was run: as §2
[16] = test system: 786-0; assay: Antitumor activity against human 786-0 cells after 48 hrs by SRB assay; settings: 786-0, 48 h; how it was run: as §1
[17] = test system: OVCAR-8; assay: Antitumor activity against human OVCAR8 cells after 48 hrs by SRB assay; settings: OVCAR-8, 48 h; how it was run: as §1
[18] = test system: M14; assay: Antitumor activity against human M14 cells after 48 hrs by SRB assay; settings: M14, 48 h; how it was run: as §1
[19] = test system: NCI-H460; assay: Antitumor activity against human NCI-H460 cells after 48 hrs by SRB assay; settings: NCI-H460, 48 h; how it was run: as §1
[20] = test system: IGROV-1; assay: Antitumor activity against human IGROV1 cells after 48 hrs by SRB assay; settings: IGROV-1, 48 h; how it was run: as §1
[21] = test system: SF-268; assay: Antitumor activity against human SF268 cells after 48 hrs by SRB assay; settings: SF-268, 48 h; how it was run: as §1
[22] = test system: BT-549; assay: Antitumor activity against human BT549 cells after 48 hrs by SRB assay; settings: BT-549, 48 h; how it was run: as §1
[23] = Antitumor activity against human Hs 578T cells after 48 hrs by SRB assay; how it was run: as §1
[24] = test system: NCI-H522; assay: Antitumor activity against human NCI-H522 cells after 48 hrs by SRB assay; settings: NCI-H522, 48 h; how it was run: as §1
[25] = test system: A549; assay: Antitumor activity against human A549 cells after 48 hrs by SRB assay; settings: A549, 48 h; how it was run: as §1
[26] = test system: SNB-19; assay: Antitumor activity against human SNB19 cells after 48 hrs by SRB assay; settings: SNB-19, 48 h; how it was run: as §1
[27] = test system: Malme-3M; assay: Antitumor activity against human MALME-3M cells after 48 hrs by SRB assay; how it was run: as §1
[28] = test system: NCI-H23; assay: Antitumor activity against human NCI-H23 cells after 48 hrs by SRB assay; settings: NCI-H23, 48 h; how it was run: as §1
[29] = test system: SNB-75; assay: Antitumor activity against human SNB75 cells after 48 hrs by SRB assay; settings: SNB-75, 48 h; how it was run: as §1
[30] = read-out: LC50 (the source's name)

For `COC(=O)c1ccc2c(c1)nc(-c1ccc(Cl)cc1)n2-c1cc(C(C)(C)C)[nH]n1`, the GI50 [1] was 2.25 µM, the TGI [1] was 12.8 µM and the CC50 [1, 30] was > 100 µM. The GI50 [2] was 3.65 µM, the LC50 (50% cell kill) [2] was > 100 µM and the TGI [2] was 15.4 µM. The GI50 [3] was 5.48 µM, the LC50 (50% net cell kill) [3] was > 100 µM and the TGI [3] was > 100 µM. For the same compound, the GI50 [4] was 4.62 µM, the TGI [4] was 27 µM and the CC50 [4, 30] was > 100 µM. For the same compound, the GI50 [5] was 3.47 µM, the LC50 [5] was 0.563 µM and the TGI [5] was 12.3 µM. The GI50 [6] was 2.26 µM, the TGI [6] was 9.76 µM and the CC50 [6, 30] was 0.858 µM. For the same compound, the GI50 [7] was 3 µM, the TGI [7] was 9.34 µM and the CC50 [7, 30] was > 100 µM. The GI50 [8] was 1.15 µM, the TGI [8] was 8.02 µM and the CC50 [8, 30] was > 100 µM. The GI50 [9] was 3.4 µM, the TGI [9] was > 100 µM and the CC50 [9, 30] was > 100 µM. The GI50 [10] was 2.54 µM, the TGI [10] was 8.95 µM and the CC50 [10, 30] was 0.521 µM. For the same compound, the GI50 [11] was 4.03 µM, the LC50 [11] was > 100 µM and the TGI [11] was 11.2 µM. For the same compound, the GI50 [12] was 3.7 µM, the TGI [12] was 25.8 µM and the CC50 [12, 30] was > 100 µM. It also gave a GI50 [13] of 4.97 µM, a TGI [13] of 22.9 µM and a CC50 [13, 30] of 0.967 µM. The GI50 [14] was 3.06 µM, the LC50 (50% cell kill) [14] was > 100 µM and the TGI [14] was > 100 µM. The GI50 [15] was 3.9 µM, the TGI [15] was 19.8 µM and the CC50 [15, 30] was > 100 µM. For the same compound, the GI50 [16] was 3.62 µM, the TGI [16] was 32 µM and the CC50 [16, 30] was > 100 µM. For the same compound, the GI50 [17] was 7.33 µM, the TGI [17] was 58.2 µM and the CC50 [17, 30] was > 100 µM. It also gave a GI50 [18] of 2.9 µM, a TGI [18] of 8.22 µM and a CC50 [18, 30] of 0.758 µM. For the same compound, the GI50 [19] was 2.95 µM, the TGI [19] was 8.81 µM and the CC50 [19, 30] was > 100 µM. For the same compound, the GI50 [20] was 3.64 µM, the TGI [20] was 25 µM and the CC50 [20, 30] was > 100 µM. The GI50 [21] was 3.29 µM, the TGI [21] was 17.8 µM and the CC50 [21, 30] was > 100 µM. It also gave a GI50 [22] of 3.35 µM, a TGI [22] of 11.2 µM and a CC50 [22, 30] of 0.595 µM. The GI50 [23] was 1.72 µM, the TGI [23] was 7.86 µM and the CC50 [23, 30] was > 100 µM. For the same compound, the GI50 [24] was 3.21 µM, the LC50 (50% cell kill) [24] was > 100 µM and the TGI [24] was 20.3 µM. The GI50 [25] was 4.03 µM, the TGI [25] was 94.5 µM and the CC50 [25, 30] was > 100 µM. For the same compound, the GI50 [26] was 4.31 µM, the TGI [26] was > 100 µM and the CC50 [26, 30] was > 100 µM. For the same compound, the GI50 [27] was 3.25 µM, the TGI [27] was 15.6 µM and the CC50 [27, 30] was > 100 µM. The GI50 [28] was 3.42 µM, the LC50 (50% cell kill) [28] was > 100 µM and the TGI [28] was 36 µM. For the same compound, the GI50 [29] was 2.14 µM, the TGI [29] was 12.6 µM and the CC50 [29, 30] was > 100 µM.
